A selection: hits, their analogues and other compounds. The true share with any hit is near 2.3%.
TRPC4 block: blocks the mouse TRPC4 cation channel; Q9QUQ5; HEK293 TRPC4beta/mu-opioid, DAMGO-evoked Fluo4 calcium flux; hits give low values; B-score at 10 µM; hit rate 0.39% among 300,000;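 active means B-score over 3 SD under the library average, no early fluorescence shift, positive overall ratio signal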
Target sequence (Q9QUQ5 whole entry, looked up): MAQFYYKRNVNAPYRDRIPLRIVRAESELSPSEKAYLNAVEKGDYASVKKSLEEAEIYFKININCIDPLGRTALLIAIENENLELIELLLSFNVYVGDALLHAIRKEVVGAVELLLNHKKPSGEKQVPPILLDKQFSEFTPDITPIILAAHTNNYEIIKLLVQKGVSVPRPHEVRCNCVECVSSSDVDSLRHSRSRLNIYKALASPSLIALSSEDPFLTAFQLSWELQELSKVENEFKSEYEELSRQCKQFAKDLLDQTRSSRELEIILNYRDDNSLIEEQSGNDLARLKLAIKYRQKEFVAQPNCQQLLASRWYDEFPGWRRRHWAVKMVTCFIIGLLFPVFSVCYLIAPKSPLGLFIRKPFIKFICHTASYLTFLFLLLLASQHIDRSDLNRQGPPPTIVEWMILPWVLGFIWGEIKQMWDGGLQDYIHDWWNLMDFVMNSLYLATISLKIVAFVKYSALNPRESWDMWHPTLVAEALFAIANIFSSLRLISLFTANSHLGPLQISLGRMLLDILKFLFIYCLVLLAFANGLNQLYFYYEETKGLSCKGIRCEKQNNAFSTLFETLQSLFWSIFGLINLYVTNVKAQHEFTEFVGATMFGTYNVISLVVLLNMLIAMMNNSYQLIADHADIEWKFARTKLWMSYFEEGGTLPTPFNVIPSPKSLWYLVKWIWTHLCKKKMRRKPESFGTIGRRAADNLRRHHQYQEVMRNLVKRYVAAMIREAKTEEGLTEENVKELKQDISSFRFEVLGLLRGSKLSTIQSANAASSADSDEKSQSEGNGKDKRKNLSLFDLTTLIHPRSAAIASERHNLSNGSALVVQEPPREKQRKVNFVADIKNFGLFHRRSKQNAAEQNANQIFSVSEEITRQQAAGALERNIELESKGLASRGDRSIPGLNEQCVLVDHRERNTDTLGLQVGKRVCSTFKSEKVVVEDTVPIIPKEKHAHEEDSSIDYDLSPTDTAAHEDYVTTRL
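Assay system – HEK293 line stably carrying TRPC4beta and mu-opioid receptor · Doses – single dose · Detection – Fluo4 calcium-dye fluorescence, kinetic read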
TRPC6 activator: mouse TRPC6 channel activation; Q61143; HEK293-TRPC6 membrane potential dye fluorescence; hits give high values; B-score at 10 µM; hit rate 0.13% among 310,000; AID 2550;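 active means B-score of the integrated fluorescence ratio above library mean plus 3 SD, and starting fluorescence ratio within library mean plus 5 SD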;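 further: higher score means more depolarization so channel activation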
TRPC4 PAM: allosteric potentiators of mouse TRPC4 channel. B-score at 10 µM. Q9QUQ5. hit rate 0.42% among 310,000. AID 2227. HEK293 TRPC4beta/mu-opioid, DAMGO EC20, Fluo-4 Ca2+ flux; hits give high values;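 active means B-score of calcium response area above 5 SD of library B-scores, with initial fluorescence ratio within 5 SD of library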;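 further: B-score of integrated fluorescence ratio over time as area under calcium response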
TRPC4 act: activators of mouse TRPC4 channel; B-score at 10 µM; Q9QUQ5; HEK293 TRPC4beta/mu-opioid, Fluo4 calcium fluorescence; hits give high values; hit rate 0.49% among 310,000;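 active means B-score above 5 SD of library B-scores, and initial fluorescence ratio not above library mean plus 5 SD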;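 further: positive B-score marks a calcium rise read as TRPC4 activation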
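Incubation: 45 min room-temperature Fluo4 loading, 110 s read / System: HEK293 cells stably co-expressing mouse TRPC4beta and mu-opioid receptor / Signal: Fluo4 fluorescence, kinetic / Control set: buffer (low) and maximal DAMGO (high) / Measure: integrated baseline-normalised fluorescence ratio, converted to per-well B score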
TRPC6 inh: inhibitors of mouse TRPC6 channel; B-score at 10 µM; hit rate 1.1% among 310,000; Q61143; HEK293-TRPC6, membrane potential dye, ACh-evoked depolarization; hits give low values; AID 2553;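 active means B-score under library mean minus 3 SD, initial fluorescence not abnormally high, positive integrated signal ratio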;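 further: B-score derived from integrated fluorescence ratio over the kinetic read; more negative B-score means stronger inhibition of depolarization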
TRPC4 spec 2: mouse TRPC4 off-target activity of TRPC6 inhibitors, second screen | shares compounds with TRPC6 inh | HEK293 TRPC4/MOR, membrane potential dye fluorescence; channel activated by saturating DAMGO dose | inhibition, % at 10 µM | hit rate 42% among 920;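 active means compounds whose fluorescence signal differed from control wells by over 3 SD, either direction, in both duplicate plates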
TRPC4 spec: mouse TRPC4 off-target activity of TRPC6 inhibitors; hit rate 61% among 920; shares compounds with TRPC6 inh; HEK293 TRPC4/mu-opioid, membrane potential fluorescence; activity change, negative = inhibition, % at 10 µM;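 active means rise or fall in signal beyond 3 SD of buffer-only wells in both replicate plates, either sign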;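 further: integrated kinetic ratio of fluorescence range over baseline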
HEK293 MPD ctr 2-1: second check of TRPC6 inhibitor effects in parental HEK293 cells; shares compounds with TRPC6 inh; parental HEK293 membrane potential dye fluorescence; maximal acetylcholine challenge after compound addition; signal change vs control, % at 10 µM; hit rate 31% among 920; AID 2779;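 active means membrane potential signal moving either way by over 3 SD of the maximum-effect control, in both duplicate plates, meaning non-specific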
HEK293 MPD ctr-1: parental HEK293 nonspecific activity of TRPC6 inhibitors | membrane potential signal change, % at 10 µM | AID 2780 | shares compounds with TRPC6 inh | hit rate 60% among 920 | parental HEK293 membrane potential dye fluorescence;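 active means membrane potential signal shifting up or down by more than 3 SD of buffer-only wells, on both duplicate plates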
HEK293 MPD ctr-2: parental HEK293 nonspecific activity of TRPC6 modulators; membrane potential signal change, % at 10 µM; membrane potential dye fluorescence; hit rate 51% among 2,400; AID 488924; shares compounds with TRPC6 inh;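 active means membrane potential signal moves up or down beyond 5 SD from buffer-only wells, on both duplicate plates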
HEK293 MPD ctr 2-2: second counter-screen for TRPC6 modulators: effect in parental HEK293 cells; shares compounds with TRPC6 inh; membrane potential dye fluorescence; after compound, maximal acetylcholine stimulation; inhibition, % at 10 µM; hit rate 14% among 2,400;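 active means membrane potential signal drops by more than 5 SD from the mean control signal, in both duplicate plates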;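 further: plate controls were acetylcholine ECmax control wells for no effect and buffer only wells for full effect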
TRPC4 ctr mod: selectivity of TRPC6 modulators against mouse TRPC4; shares compounds with TRPC6 inh; HEK293 TRPC4/mu-opioid, membrane potential fluorescence; percent change from control (negative = decrease, positive = increase), % at 10 µM; hit rate 69% among 2,400; AID 488927;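 active means membrane potential signal moved up or down beyond 5 SD of buffer control wells, in both duplicate plates, actives on both sides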;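 further: plate controls were assay buffer wells for no effect and DAMGO maximal-effect wells for full effect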
TRPC4/MOR inh 2: second selectivity test of TRPC6 modulators against mouse TRPC4; inhibition, % at 10 µM; hit rate 55% among 2,400; HEK293 TRPC4/mu-opioid, membrane potential dye fluorescence; stimulated with maximal-effect DAMGO; shares compounds with TRPC6 inh; AID 488928;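 active means drop in membrane potential signal beyond 5 SD of the control wells in both duplicate plates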;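 further: TRPC4 counter screen for TRPC6 hits run under conditions tuned for TRPC6 not TRPC4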
TRPC6 inh conf: confirmation of mouse TRPC6 inhibitors. shares compounds with TRPC6 inh. HEK293-TRPC6, membrane potential dye, ACh-evoked depolarization. inhibition, % at 10 µM. hit rate 43% among 3,300. AID 488960;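 active means fluorescence ratio falls more than 5 SD below the full-stimulation control mean, in both duplicate runs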;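 further: integrated fluorescence ratio of peak minus minimum over baseline after agonist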
TRPC6 act confirm: mouse TRPC6 activator confirmation; hit rate 11% among 2,800; HEK293-TRPC6 membrane potential dye fluorescence, FDSS; shares compounds with TRPC6 inh; AID 488961; activation, % at 10 µM;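 active means ratio signal rise beyond 5 SD above unstimulated control wells' mean, seen in both duplicate runs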;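 further: plate controls were buffer EC0 wells for no effect and acetylcholine ECmax response for full effect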
* = called active by the depositor; i = inactive; · = not tested or not shown.

SMILES	TRPC4 block	TRPC6 activator	TRPC4 PAM	TRPC4 act	TRPC6 inh	HEK293 MPD ctr-2	HEK293 MPD ctr 2-2	TRPC4 ctr mod	TRPC4/MOR inh 2	TRPC6 inh conf	TRPC6 act confirm	others
CCOC(=O)N1C(=O)C2(CCCCC2)N(c2ccccc2Cl)C1=S	i	i	i	i	i	·	·	·	·	·	·
CCOc1cc(C(=S)N2CCC(O)CC2)ccc1OS(=O)(=O)c1ccc(Br)cc1	i	i	i	i	-8.4*	·	·	·	·	i	i	TRPC4 spec 2=i;TRPC4 spec=i;HEK293 MPD ctr 2-1=i;HEK293 MPD ctr-1=i
CCOC(=O)c1cnc2ccc(OCC)cc2c1NCc1cccnc1	i	i	i	i	i	·	·	·	·	·	·
O=C(N/N=C/c1sc(N2CCOCC2)nc1-c1ccccc1)c1cccc(S(=O)(=O)N2CCCC2)c1	i	i	i	i	-5.9*	454%*	i	-56%*	i	i	i
N=c1c(C(=O)NCc2ccco2)cc2c(=O)n3ccccc3nc2n1C1CCCC1	i	i	i	i	-5.3*	-72%*	i	-32%*	37%*	46%*	i
COc1ccccc1C(CNc1ncnc2sc(C)c(C)c12)N(C)C (centres undefined)	i	i	i	i	i	·	·	·	·	·	·
COCCCn1c(=N)c(C(=O)NC2CCCCC2)cc2c(=O)n3ccccc3nc21	i	i	i	i	-6.1*	i	i	i	49%*	64%*	i
CC(=O)N/C(=C\c1ccccc1)C(=O)OCC(=O)N(C)C1CCCCC1	i	i	i	i	i	·	·	·	·	·	·
CCCCOc1ccc(CSCCN)cc1Cl	i	i	i	i	-6.2*	i	i	i	59%*	45%*	i
CN(C)CCn1c(=O)n(C2CCCCC2)c(=O)c2c3c(sc21)CCCCC3	i	i	i	i	i	·	·	·	·	·	·
CC(C)C[C@H](NC(=O)c1[nH]cnc1C(=O)N[C@@H](C)C(=O)OCc1ccccc1)C(=O)OC(C)(C)C	i	i	i	i	-5.8*	i	i	i	i	i	i
COc1ccc(-c2nc(C(=O)NCCCN3CCOCC3)cc3c2[nH]c2ccccc23)cc1OC	i	i	i	i	-5.6*	i	i	-18%*	67%*	46%*	i
COc1ccc2nc(NCc3ccccc3)[nH]c2c1	-7*	i	i	i	-5.2*	i	i	i	90%*	i	i
Cc1ccc(S(=O)(=O)N2CCN3CCCC3C2)cc1 (centres undefined)	i	i	i	i	i	·	·	·	·	·	·
CCOC(=O)c1ccc(NC(=O)CCNS(=O)(=O)c2cc(Br)cnc2N)cc1	i	i	i	i	-6.9*	i	i	-20%*	i	79%*	i
O=C(N/N=C/c1ccco1)C1COc2ccccc2O1 (centres undefined)	i	i	i	111*	i	·	·	·	·	·	·
CSc1ccc(S(=O)(=O)N2CCN(Cc3ccc4c(c3)OCO4)CC2)cc1	i	i	i	i	-5*	i	i	i	i	40%*	i
N=C1SCC(=O)N1c1ccc(Cl)cc1	i	i	i	i	i	·	·	·	·	·	·
O=C(NNC(=S)Nc1ccccc1)c1cccs1	i	i	i	i	i	·	·	·	·	·	·
C#CCOCCOCCOCCNc1nc(N2CCN(C(=O)C([C@@H](C)CC)n3cc(C(N)CO)nn3)CC2)nc(N2CCN(C(=O)[C@H](CCC(=O)O)n3cc(C(N)[C@H](C)CC)nn3)CC2)n1 (some centres undefined)	i	i	i	i	i	·	·	·	·	·	·
O=C1CC(NS(=O)(=O)c2ccc3ccccc3c2)CN1c1ccccc1 (centres undefined)	i	i	i	i	i	·	·	·	·	·	·
CC(=O)c1ccc(NC(=O)Cc2ccsc2)cc1	i	i	i	i	i	·	·	·	·	·	·
COc1cccc(NC(=O)NC2(C(=O)N3CCN(C)CC3)CCCCC2)c1	i	i	i	i	i	·	·	·	·	·	·
COc1ccc(/C=C2\SC(=S)N(CCCC(=O)N3CCCCC3CCO)C2=O)cc1 (centres undefined)	i	i	i	i	i	·	·	·	·	·	·
CCOC(=O)C(=O)N1CCN(c2nc(-c3ccc(Cl)cc3)cs2)CC1	i	i	i	i	-6.2*	i	i	i	i	i	i
O=C(NCC(c1ccco1)N1CCCC1)c1ccc(Cl)cc1 (centres undefined)	i	i	i	i	i	·	·	·	·	·	·
CCN(CC)CC(=O)Nc1ccc(-c2nc3cc(NC(=O)CN(CC)CC)ccc3o2)cc1	i	i	i	i	-8.7*	·	·	·	·	i	·	TRPC4 spec 2=72%*;TRPC4 spec=i;HEK293 MPD ctr 2-1=i;HEK293 MPD ctr-1=i

High-throughput results (PubChem BioAssay)
